Reference: PMC428586 (Reproductive biology and endocrinology : RB&E, 2004)
Several values for one entry are separate records, joined by “and”; a condition that tells them apart may be missing. Identical values can stand only once. Marks after values point to notes of the source that are not given here.

How the values were obtained:
[1] = tested on: hamster oviduct (infundibulum) cilia; assay: Ciliary beat frequency assay, hamster oviductal explants in vitro; assay type: cell-based, golden hamster (Mesocricetus auratus); conditions: for Efficacy, Ciliary Beat Frequency: mean percentage of inhibition at the LOAEL
[2] = tested on: hamster oviduct (infundibulum); assay: Oocyte pickup rate assay, hamster oviduct explants in vitro; assay type: cell-based, golden hamster (Mesocricetus auratus); conditions: for Efficacy, Oocyte Pickup Rate: mean percentage of inhibition at the LOAEL
In short: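 Female golden hamsters were primed with 25 IU PMSG on estrous day 1 and 25 IU hCG on day 3, then killed with CO2 about 12 h later. On infundibulum explants, transit time of an oocyte-cumulus complex (OCC) along a fixed path was timed, 6–10 times each in EBSS-H/0.1% BSA control, one test dose (10-13–10-5 M screen; ANOVA), and recovery. The LOAEL was repeated to n = 4 infundibula, and efficacy was taken as mean % inhibition there.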

[3] = tested on: hamster oviduct infundibular smooth muscle; assay: Infundibular smooth muscle contraction assay, hamster oviduct explants in vitro; assay type: cell-based, golden hamster (Mesocricetus auratus); conditions: for LOAEL, Contraction Rate: lowest observable adverse effect level, hamster infundibulum in EBSS-H with 0.1% BSA, n = 4 infundibula; for Efficacy, Contraction Rate: mean percentage of inhibition at the LOAEL; for LOAEL, infundibular smooth muscle contraction: as stated in the abstract
[4] = tested on: rats; conditions: dose-dependent; cited from earlier work
[5] = tested on: female mice; conditions: due to effects on adrenal function; cited from earlier work
[6] = tested on: male rats; conditions: cited from earlier work
[7] = tested on: chick chorioallantoic membrane (CAM); conditions: due to inhibition of DNA synthesis; cited from earlier work
[8] = lowest observable adverse effect level, hamster infundibulum in EBSS-H with 0.1% BSA, n = 4 infundibula
[9] = more inhibitory than pyridine, pyridine data ref 16

SMILES	LOAEL, Ciliary Beat Frequency [1, 8]	Efficacy, Ciliary Beat Frequency [1]	Efficacy, Oocyte Pickup Rate [2]	LOAEL, Contraction Rate [3]	Efficacy, Contraction Rate [3]	LOAEL, Ciliary Beat Frequency ([1]; as stated in the abstract) [picomolar]	LOAEL, oocyte pickup rate ([2]; as stated in the abstract) [picomolar]	LOAEL, infundibular smooth muscle contraction [3]	further results
Cc1cnc(C)c(C)n1 [2,3,5-trimethylpyrazine]	10^-9 M	18%	10%	10^-9 M	58%	–	–	–	–
Cc1cnc(C)cn1 [2,5-dimethylpyrazine]	10^-8 M	34%	10* %	10^-9 M	40%	–	–	–	Effect on uterine weight [4]: caused a decrease in uterine weight; Effect on onset of puberty [5]: delayed the onset of puberty; Efficacy, Oocyte Pickup Rate ([2]; listed as 2,5-Dimethylpyrazine): 9.9%
Cc1cncc(C)n1 [2,6-dimethylpyrazine]	10^-6 M	5** %	3.5% and 3** %	10^-7 M	85*** %	–	–	–	LOAEL, oocyte pickup rate [2, 8]: 10^-9 M; Efficacy, Contraction Rate ([3]; listed as 2,6-Dimethylpyrazine): 85%
CCc1cnccn1 [2-ethylpyrazine]	–	3** %	45* %	–	38%	1	10	1 picomolar	Decrease of LOAEL in the smooth muscle contraction assay relative to pyrazine [3]: 1000 fold
COc1nccnc1C [2-methoxy-3-methylpyrazine]	10^-9 M	18%	13%	–	17** %	–	–	–	Efficacy, Contraction Rate ([3]; listed as 2-Methoxy-3-methylpyrazine): 17%
Cc1cnccn1 [2-methylpyrazine]	–	11* %	43* %	–	61** %	1	10	10 picomolar	Decrease of LOAEL in the smooth muscle contraction assay relative to pyrazine [3]: 100 fold
Cc1cnc(C)c(S)n1 [3,6-dimethylpyrazine-2-thiol]	–	–	–	–	–	–	–	–	Effect on prostate and seminal vesicle weights [6]: caused a decrease in prostate and seminal vesicle weights
c1cnccn1 [pyrazine]	–	25%	29%	10^-9 M	40%	1	10	1 nM	Inhibitory potency relative to pyridine, ciliary beat frequency [1, 9]: at least 1 million; Effect on CAM and embryo growth [7]: inhibited both CAM and embryo growth at picomolar doses; LOAEL dose, oocyte pickup rate assay ([2]; LOAEL expressed in ppb for comparison with food levels): 4 ppb; Inhibitory potency relative to pyridine, oocyte pickup rate [2, 9]: at least 1 million; Inhibitory potency relative to pyridine, infundibular smooth muscle contraction [3, 9]: at least 1 million
